In ChEMBL document CHEMBL1155174, “Cross-resistance to medical and agricultural azole drugs in yeasts from the oropharynx of human immunodeficiency virus patients and from environmental Bavarian vine grapes” (2007):
Values after ≈ are worked out from the molar mass of the structure shown.

Assays:
Assay type in all cases: functional
Nakaseomyces glabratus [1] = assay: Antifungal activity against Candida glabrata isolates from feeding stuffs by NCCLS M27-A2 method
Method in brief: (§1)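 Broth dilution per NCCLS M27-A2, with azoles serially diluted in high-resolution antifungal assay medium over 0.125–128, 0.03–64 or 0.06–128 μg/ml depending on the drug. MIC endpoints were read spectrophotometrically at 540 nm. Values are reported per species or source group as median and range.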

Pichia fermentans = assay: Antifungal activity against Candida lambica isolates from grapes by NCCLS M27-A2 method; method in brief: as §1
Rhodotorula = assay: Antifungal activity against Rhodotorula sp. isolates from grapes by NCCLS M27-A2 method; method in brief: as §1
Hanseniaspora uvarum = assay: Antifungal activity against sKloeckera apiculata isolates from grapes by NCCLS M27-A2 method; method in brief: as §1
Candida albicans [2] = assay: Antifungal activity against Candida albicans isolates from animals by NCCLS M27-A2 method; method in brief: as §1
Saccharomyces cerevisiae = assay: Antifungal activity against sSaccharomyces cerevisiae isolates from grapes by NCCLS M27-A2 method; method in brief: as §1
Candida parapsilosis = assay: Antifungal activity against Candida parapsilosis ATCC 22013 by NCCLS M27-A2 method; details: Lodderomyces parapsilosis
Cryptococcus neoformans = assay: Antifungal activity against Cryptococcus neoformans ATCC 90112 by NCCLS M27-A2 method
Pichia norvegensis = assay: Antifungal activity against Candida norvegensis isolates from grapes by NCCLS M27-A2 method; method in brief: as §1
Diutina rugosa = assay: Antifungal activity against Candida rugosa isolates from feeding stuff by NCCLS M27-A2 method; method in brief: as §1
Pichia kudriavzevii [3] = assay: Antifungal activity against Candida krusei ATCC 6258 by NCCLS M27-A2 method; method in brief: as §1
Candida albicans [4] = assay: Antifungal activity against Candida albicans isolates from HIV infected patient before fluconazole therapy by NCCLS M27-A2 method; method in brief: as §1
Candida albicans [5] = assay: Antifungal activity against Candida albicans isolates from HIV infected patient during fluconazole therapy by NCCLS M27-A2 method; method in brief: as §1
Wickerhamomyces anomalus = assay: Antifungal activity against Pichia anomala isolates from grapes by NCCLS M27-A2 method; details: Hansenula anomala; method in brief: as §1
Candida albicans [6] = assay: Antifungal activity against Candida albicans isolates by NCCLS M27-A2 method; method in brief: as §1
Pichia kudriavzevii [7] = assay: Antifungal activity against Candida krusei isolates from grapes and feeding stuffs by NCCLS M27-A2 method; method in brief: as §1
Starmerella stellata = assay: Antifungal activity against sCandida stellata isolates from grapes by NCCLS M27-A2 method; method in brief: as §1
Saccharomycopsis = assay: Antifungal activity against Saccharomycopsis guttulata isolates from feeding stuff by NCCLS M27-A2 method; method in brief: as §1
Nakaseomyces glabratus [8] = assay: Antifungal activity against Candida glabrata ATCC 90030 by NCCLS M27-A2 method; method in brief: as §1

Structure (SMILES) | MIC50 (Nakaseomyces glabratus [1]) | MIC50 (Pichia fermentans) | MIC50 (Rhodotorula) | MIC50 (Hanseniaspora uvarum) | MIC50 (Candida albicans [2]) | MIC50 (Saccharomyces cerevisiae) | MIC50 (Candida parapsilosis) | MIC50 (Cryptococcus neoformans) | MIC50 (Pichia norvegensis) | MIC50 (Diutina rugosa) | MIC50 (Pichia kudriavzevii [3]) | MIC50 (Candida albicans [4]) | MIC50 (Candida albicans [5]) | MIC50 (Wickerhamomyces anomalus) | MIC50 (Candida albicans [6]) | MIC50 (Pichia kudriavzevii [7]) | MIC50 (Starmerella stellata) | MIC50 (Saccharomycopsis) | MIC50 (Nakaseomyces glabratus [8])
OC(Cn1cncn1)(Cn1cncn1)c1ccc(F)cc1F [FLUCONAZOLE] | 32 µg/mL (≈ 104 µM) | 128 µg/mL (≈ 418 µM) | 16 µg/mL (≈ 52.2 µM) | 0.5 µg/mL (≈ 1.63 µM) | 0.25 µg/mL (≈ 0.816 µM) | 8 µg/mL (≈ 26.1 µM) | 2 µg/mL (≈ 6.53 µM) | 8 µg/mL (≈ 26.1 µM) | 128 µg/mL (≈ 418 µM) | 1 µg/mL (≈ 3.27 µM) | 64 µg/mL (≈ 209 µM) | 2.25 µg/mL (≈ 7.35 µM) | 128 µg/mL (≈ 418 µM) | 2 µg/mL (≈ 6.53 µM) | 0.12 µg/mL (≈ 0.392 µM) | 64 µg/mL (≈ 209 µM) | 64 µg/mL (≈ 209 µM) | 1 µg/mL (≈ 3.27 µM) | –
O=c1c2cc(F)ccc2nc(-n2cncn2)n1-c1ccc(Cl)cc1Cl [FLUQUINCONAZOLE] | 1 µg/mL (≈ 2.66 µM) | 64 µg/mL (≈ 170 µM) | 0.5 µg/mL (≈ 1.33 µM) | 0.12 µg/mL (≈ 0.319 µM) | 0.5 µg/mL (≈ 1.33 µM) | 0.25 µg/mL (≈ 0.665 µM) | 2 µg/mL (≈ 5.32 µM) | 0.12 µg/mL (≈ 0.319 µM) | 64 µg/mL (≈ 170 µM) | 0.12 µg/mL (≈ 0.319 µM) | 128 µg/mL (≈ 340 µM) | 0.375 µg/mL (≈ 0.997 µM) | 64 µg/mL (≈ 170 µM) | 4 µg/mL (≈ 10.6 µM) | 0.5 µg/mL (≈ 1.33 µM) | 128 µg/mL (≈ 340 µM) | 64 µg/mL (≈ 170 µM) | 64 µg/mL (≈ 170 µM) | 32 µg/mL (≈ 85.1 µM)
CCC(C)n1ncn(-c2ccc(N3CCN(c4ccc(OCC5COC(Cn6cncn6)(c6ccc(Cl)cc6Cl)O5)cc4)CC3)cc2)c1=O (stereo unspecified) [ITRACONAZOLE] | 1 µg/mL (≈ 1.42 µM) | 2 µg/mL (≈ 2.83 µM) | 0.06 µg/mL (≈ 0.085 µM) | 0.25 µg/mL (≈ 0.354 µM) | 0.12 µg/mL (≈ 0.17 µM) | 2 µg/mL (≈ 2.83 µM) | 0.25 µg/mL (≈ 0.354 µM) | 0.5 µg/mL (≈ 0.709 µM) | 1 µg/mL (≈ 1.42 µM) | 0.06 µg/mL (≈ 0.085 µM) | 0.5 µg/mL (≈ 0.709 µM) | 0.06 µg/mL (≈ 0.085 µM) | 0.75 µg/mL (≈ 1.06 µM) | 0.5 µg/mL (≈ 0.709 µM) | 0.06 µg/mL (≈ 0.085 µM) | 1 µg/mL (≈ 1.42 µM) | 2 µg/mL (≈ 2.83 µM) | 0.5 µg/mL (≈ 0.709 µM) | 4 µg/mL (≈ 5.67 µM)
CC(=O)N1CCN(c2ccc(OCC3COC(Cn4ccnc4)(c4ccc(Cl)cc4Cl)O3)cc2)CC1 (stereo unspecified) [KETOCONAZOLE] | 4 µg/mL (≈ 7.53 µM) | 4 µg/mL (≈ 7.53 µM) | 0.5 µg/mL (≈ 0.941 µM) | 0.25 µg/mL (≈ 0.47 µM) | 0.5 µg/mL (≈ 0.941 µM) | 2 µg/mL (≈ 3.76 µM) | 0.12 µg/mL (≈ 0.226 µM) | 2 µg/mL (≈ 3.76 µM) | 2 µg/mL (≈ 3.76 µM) | 0.25 µg/mL (≈ 0.47 µM) | 2 µg/mL (≈ 3.76 µM) | 0.25 µg/mL (≈ 0.47 µM) | 2 µg/mL (≈ 3.76 µM) | 1 µg/mL (≈ 1.88 µM) | 0.03 µg/mL (≈ 0.0565 µM) | 8 µg/mL (≈ 15.1 µM) | 8 µg/mL (≈ 15.1 µM) | 2 µg/mL (≈ 3.76 µM) | 8 µg/mL (≈ 15.1 µM)
CCCC(Cn1cncn1)c1ccc(Cl)cc1Cl (stereo unspecified) [PENCONAZOLE] | 4 µg/mL (≈ 14.1 µM) | 64 µg/mL (≈ 225 µM) | 16 µg/mL (≈ 56.3 µM) | 0.5 µg/mL (≈ 1.76 µM) | 2 µg/mL (≈ 7.04 µM) | 2 µg/mL (≈ 7.04 µM) | 8 µg/mL (≈ 28.2 µM) | 4 µg/mL (≈ 14.1 µM) | 64 µg/mL (≈ 225 µM) | 1 µg/mL (≈ 3.52 µM) | 64 µg/mL (≈ 225 µM) | 0.25 µg/mL (≈ 0.88 µM) | 12 µg/mL (≈ 42.2 µM) | 8 µg/mL (≈ 28.2 µM) | 2 µg/mL (≈ 7.04 µM) | 128 µg/mL (≈ 450 µM) | 96 µg/mL (≈ 338 µM) | 8 µg/mL (≈ 28.2 µM) | 4 µg/mL (≈ 14.1 µM)
CC(C)(C)C(O)(CCc1ccc(Cl)cc1)Cn1cncn1 (stereo unspecified) [TEBUCONAZOLE] | 2 µg/mL (≈ 6.5 µM) | 16 µg/mL (≈ 52 µM) | 1 µg/mL (≈ 3.25 µM) | 0.06 µg/mL (≈ 0.195 µM) | 0.185 µg/mL (≈ 0.601 µM) | 1 µg/mL (≈ 3.25 µM) | 1 µg/mL (≈ 3.25 µM) | 4 µg/mL (≈ 13 µM) | 4 µg/mL (≈ 13 µM) | 0.06 µg/mL (≈ 0.195 µM) | 32 µg/mL (≈ 104 µM) | 0.75 µg/mL (≈ 2.44 µM) | 24 µg/mL (≈ 78 µM) | 4 µg/mL (≈ 13 µM) | 0.06 µg/mL (≈ 0.195 µM) | 64 µg/mL (≈ 208 µM) | 64 µg/mL (≈ 208 µM) | 4 µg/mL (≈ 13 µM) | 8 µg/mL (≈ 26 µM)
CC(C)(C)C(O)C(Oc1ccc(Cl)cc1)n1cncn1 (stereo unspecified) [TRIADIMENOL] | 8 µg/mL (≈ 27 µM) | 128 µg/mL (≈ 433 µM) | 64 µg/mL (≈ 216 µM) | 0.25 µg/mL (≈ 0.845 µM) | 1.5 µg/mL (≈ 5.07 µM) | 8 µg/mL (≈ 27 µM) | 16 µg/mL (≈ 54.1 µM) | 4 µg/mL (≈ 13.5 µM) | 64 µg/mL (≈ 216 µM) | 1 µg/mL (≈ 3.38 µM) | 32 µg/mL (≈ 108 µM) | 2 µg/mL (≈ 6.76 µM) | 64 µg/mL (≈ 216 µM) | 16 µg/mL (≈ 54.1 µM) | 2 µg/mL (≈ 6.76 µM) | 64 µg/mL (≈ 216 µM) | 128 µg/mL (≈ 433 µM) | 16 µg/mL (≈ 54.1 µM) | 8 µg/mL (≈ 27 µM)
C[C@@H](c1ncncc1F)[C@](O)(Cn1cncn1)c1ccc(F)cc1F [VORICONAZOLE] | 0.25 µg/mL (≈ 0.716 µM) | 2 µg/mL (≈ 5.73 µM) | 0.06 µg/mL (≈ 0.172 µM) | 0.03 µg/mL (≈ 0.0859 µM) | 0.03 µg/mL (≈ 0.0859 µM) | 0.5 µg/mL (≈ 1.43 µM) | 0.06 µg/mL (≈ 0.172 µM) | 0.25 µg/mL (≈ 0.716 µM) | 2 µg/mL (≈ 5.73 µM) | 0.03 µg/mL (≈ 0.0859 µM) | 1 µg/mL (≈ 2.86 µM) | 0.03 µg/mL (≈ 0.0859 µM) | 1.5 µg/mL (≈ 4.29 µM) | 0.25 µg/mL (≈ 0.716 µM) | 0.03 µg/mL (≈ 0.0859 µM) | 1 µg/mL (≈ 2.86 µM) | 1 µg/mL (≈ 2.86 µM) | 0.12 µg/mL (≈ 0.344 µM) | 2 µg/mL (≈ 5.73 µM)
